# Columns and labels:
# Format in all cases: functional
# [1] = Cytotoxicity against human Hs578T cells assessed as cell growth at 10 uM after 48 hrs by SRB assay; conditions: Hs-578T, read-out: Activity
# Outline: (§1)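 NCI-60 single-dose screen. Cell lines grown in RPMI 1640 with 5% FBS and 2 mM L-glutamine, plated at 5000–40,000 cells/well according to doubling time, then preincubated 24 h at 37 °C in 5% CO2. Compounds dissolved in DMSO, tested at 10^-5 M for 48 h. Adherent cells fixed with cold TCA (10% final) and stained with 0.4% SRB in 1% acetic acid. Growth expressed as percent of untreated control.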
# [2] = test system: SNB-75; assay: Cytotoxicity against human SNB75 cells assessed as cell growth at 10 uM after 48 hrs by SRB assay; conditions: SNB-75, 48 h, read-out: Activity; outline: as §1
# [3] = test system: NCI-H23; assay: Cytotoxicity against human NCI-H23 cells assessed as cell growth at 10 uM after 48 hrs by SRB assay; conditions: NCI-H23, 48 h, read-out: Activity; outline: as §1
# [4] = test system: T47D; assay: Cytotoxicity against human T47D cells assessed as cell growth at 10 uM after 48 hrs by SRB assay; conditions: read-out: Activity
# Outline: (§2)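 NCI-60 single-dose screen at 10^-5 M. Adherent lines are grown in RPMI 1640 with 5% FBS and 2 mM L-glutamine, seeded at 5000–40,000 cells/well by doubling time, and preincubated 24 h at 37 °C in 5% CO2. Drug is added from DMSO stock diluted in medium, then 48 h. Cells are fixed in cold TCA (final 10%) for 60 min and stained with 0.4% SRB in 1% acetic acid. Growth is expressed as % of untreated control using time-zero plates.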
# [5] = test system: MOLT-4; assay: Cytotoxicity against human MOLT4 cells assessed as cell growth at 10 uM after 48 hrs by SRB assay; conditions: MOLT-4, 48 h, read-out: Activity; outline: as §1
# [6] = test system: SNB-19; assay: Cytotoxicity against human SNB19 cells assessed as cell growth at 10 uM after 48 hrs by SRB assay; conditions: SNB-19, 48 h, read-out: Activity; outline: as §1
# [7] = test system: HOP-62; assay: Cytotoxicity against human HOP62 cells assessed as cell growth at 10 uM after 48 hrs by SRB assay; conditions: HOP-62, 48 h, read-out: Activity; outline: as §1
# [8] = test system: NCI-H522; assay: Cytotoxicity against human NCI-H522 cells assessed as cell growth at 10 uM after 48 hrs by SRB assay; conditions: NCI-H522, 48 h, read-out: Activity; outline: as §1
# [9] = test system: KM12; assay: Cytotoxicity against human KM12 cells assessed as cell growth at 10 uM after 48 hrs by SRB assay; conditions: KM12, 48 h, read-out: Activity; outline: as §1
# [10] = test system: MDA-MB-435; assay: Cytotoxicity against human MDA-MB-435 cells assessed as cell growth at 10 uM after 48 hrs by SRB assay; conditions: MDA-MB-435, 48 h, read-out: Activity; outline: as §1
# [11] = Cytotoxicity against human OVCAR5 cells assessed as cell growth at 10 uM after 48 hrs by SRB assay; conditions: OVCAR-5, 48 h, read-out: Activity; outline: as §1
# [12] = Cytotoxicity against human OVCAR4 cells assessed as cell growth at 10 uM after 48 hrs by SRB assay; conditions: OVCAR-4, 48 h, read-out: Activity; outline: as §1
# [13] = test system: SF-268; assay: Cytotoxicity against human SF268 cells assessed as cell growth at 10 uM after 48 hrs by SRB assay; conditions: SF-268, 48 h, read-out: Activity; outline: as §1
# [14] = Cytotoxicity against human NCI-ADR-RES cells assessed as cell growth at 10 uM after 48 hrs by SRB assay; conditions: read-out: Activity; outline: as §1
# [15] = test system: MDA-MB-231; assay: Cytotoxicity against human MDA-MB-231 cells assessed as cell growth at 10 uM after 48 hrs by SRB assay; conditions: MDA-MB-231, 48 h, read-out: Activity; outline: as §1
# [16] = test system: HL-60(TB); assay: Cytotoxicity against human HL-60(TB) cells assessed as cell growth at 10 uM after 48 hrs by SRB assay; conditions: HL-60, 48 h, read-out: Activity
# Outline: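 NCI-60 single-dose screen: cells grown in RPMI 1640 with 5% FBS and 2 mM L-glutamine, plated at 5000–40,000 cells/well, preincubated 24 h at 37 °C, 5% CO2. Compound dissolved in DMSO, tested at 10^-5 M for 48 h. Cells TCA-fixed, sulforhodamine B stained. Growth expressed as percent of untreated control, referenced to time-zero plates.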
# [17] = test system: UACC-62; assay: Cytotoxicity against human UACC62 cells assessed as cell growth at 10 uM after 48 hrs by SRB assay; conditions: UACC-62, 48 h, read-out: Activity; outline: as §2
# [18] = test system: CCRF-CEM; assay: Cytotoxicity against human CCRF-CEM cells assessed as cell growth at 10 uM after 48 hrs by SRB assay; conditions: read-out: Activity; outline: as §1
# [19] = test system: DU-145; assay: Cytotoxicity against human DU145 cells assessed as cell growth at 10 uM after 48 hrs by SRB assay; conditions: DU-145, 48 h, read-out: Activity; outline: as §1
# [20] = test system: SN12C; assay: Cytotoxicity against human SN12C cells assessed as cell growth at 10 uM after 48 hrs by SRB assay; conditions: read-out: Activity; outline: as §1
# [21] = test system: Malme-3M; assay: Cytotoxicity against human MALME-3M cells assessed as cell growth at 10 uM after 48 hrs by SRB assay; conditions: read-out: Activity; outline: as §1
# [22] = test system: SW-620; assay: Cytotoxicity against human SW620 cells assessed as cell growth at 10 uM after 48 hrs by SRB assay; conditions: SW-620, 48 h, read-out: Activity; outline: as §2
# [23] = test system: HOP-92; assay: Cytotoxicity against human HOP92 cells assessed as cell growth at 10 uM after 48 hrs by SRB assay; conditions: HOP-92, 48 h, read-out: Activity; outline: as §1
# [24] = test system: HCT-116; assay: Cytotoxicity against human HCT116 cells assessed as cell growth at 10 uM after 48 hrs by SRB assay; conditions: HCT-116, 48 h, read-out: Activity; outline: as §1
# [25] = test system: SK-MEL-5; assay: Cytotoxicity against human SK-MEL-5 cells assessed as cell growth at 10 uM after 48 hrs by SRB assay; conditions: SK-MEL-5, 48 h, read-out: Activity; outline: as §1
# [26] = test system: NCI-H460; assay: Cytotoxicity against human NCI-H460 cells assessed as cell growth at 10 uM after 48 hrs by SRB assay; conditions: NCI-H460, 48 h, read-out: Activity; outline: as §1
# [27] = test system: TK-10; assay: Cytotoxicity against human TK10 cells assessed as cell growth at 10 uM after 48 hrs by SRB assay; conditions: TK-10, 48 h, read-out: Activity; outline: as §2
# [28] = test system: OVCAR-8; assay: Cytotoxicity against human OVCAR8 cells assessed as cell growth at 10 uM after 48 hrs by SRB assay; conditions: OVCAR-8, 48 h, read-out: Activity; outline: as §1
SMILES,growth at 10 µM [1] [%],growth at 10 µM [2] [%],growth at 10 µM [3] [%],growth at 10 µM [4] [%],growth at 10 µM [5] [%],growth at 10 µM [6] [%],growth at 10 µM [7] [%],growth at 10 µM [8] [%],growth at 10 µM [9] [%],growth at 10 µM [10] [%],growth at 10 µM [11] [%],growth at 10 µM [12] [%],growth at 10 µM [13] [%],growth at 10 µM [14] [%],growth at 10 µM [15] [%],growth at 10 µM [16] [%],growth at 10 µM [17] [%],growth at 10 µM [18] [%],growth at 10 µM [19] [%],growth at 10 µM [20] [%],other results
CC1=NN(c2cn3c(-c4ccc(Cl)cc4)csc3n2)C(=O)C1,101,65.3,92,73.7,65.8,88,97.5,84.5,105,87.4,106,77.2,96.3,100,96.5,92.5,81.9,84.4,105,90.9,growth at 10 µM [21]: 102%; growth at 10 µM [22]: 99.3%; growth at 10 µM [23]: 73.6%; growth at 10 µM [24]: 97.1%; growth at 10 µM [25]: 92.4%; growth at 10 µM [26]: 103%; growth at 10 µM [27]: 98.8%; growth at 10 µM [28]: 94.2%
Cc1cc(C)n(-c2cn3c(-c4ccc(Cl)cc4)csc3n2)n1,94.3,69.2,91,80.7,81.3,92.8,97.1,75.3,99.9,94.5,109,81.9,102,100,86.4,90.2,86.9,87.8,113,89,growth at 10 µM [21]: 93.1%; growth at 10 µM [22]: 100%; growth at 10 µM [23]: 74.7%; growth at 10 µM [24]: 89.8%; growth at 10 µM [25]: 85.5%; growth at 10 µM [26]: 101%; growth at 10 µM [27]: 128%; growth at 10 µM [28]: 91.5%
O=C1CC(=O)N(c2cn3c(-c4ccc(Cl)cc4)csc3n2)N1,98.3,74.2,97.8,87.3,79,90.2,104,74.1,106,93.7,115,87.4,105,99.3,107,88.1,90.1,89.5,105,88.4,growth at 10 µM [21]: 97.1%; growth at 10 µM [22]: 104%; growth at 10 µM [23]: 99.4%; growth at 10 µM [24]: 93.2%; growth at 10 µM [25]: 99.7%; growth at 10 µM [26]: 104%; growth at 10 µM [27]: 95%; growth at 10 µM [28]: 101%
CC1=NN(c2cn3c(-c4ccc(C)cc4)csc3n2)C(=O)C1,109,79.1,95.5,80.6,78.9,100,99.2,88.9,104,83.6,124,99.9,111,99.3,79,110,74.1,94,113,96.4,growth at 10 µM [21]: 107%; growth at 10 µM [22]: 105%; growth at 10 µM [23]: 65.5%; growth at 10 µM [24]: 94.4%; growth at 10 µM [25]: 90%; growth at 10 µM [26]: 105%; growth at 10 µM [27]: 135%; growth at 10 µM [28]: 102%
